Results on five compounds are retold here after ChEMBL document CHEMBL5104224, “Alkyltriphenylphosphonium turns naphthoquinoneimidazoles into potent membrane depolarizers against mycobacteria” (RSC Med Chem, 2022).

Test [1] deals with Mycobacterium tuberculosis variant bovis. The test can be described thus: Induction of oxidative stress Mycobacterium bovis BCG ATCC 35734 expressing pfurA-RFP assessed as activation of pfurA at 0.5 to 2 times MIC90 measured after 24 hrs by fluorescence assay. The test is classed as functional, organism-based. The method in brief: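 BCG carrying an integrated pfurA-mCherry reporter (kanamycin-selected). […] Red fluorescence (Ex 587/Em 630 nm) normalized to OD600. INH negative control.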

For test [2] the test system is unchanged. The test can be described thus: Antimycobacterial activity against Mycobacterium bovis BCG ATCC 35734 assessed as increase in ROS level at 0.175 to 0.64 uM incubated for 2 hrs by CellROX green reagent fluorescence assay. The format is functional, organism-based. The conditions noted are these: dose 0.175-0.64 µM, DDE = dose-dependent effect. Put shortly: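 CellROX Green then added to 10 μM final, followed by 30 min at 37°C in the dark. Readout is green fluorescence (Ex 485/Em 520 nm) normalized to OD600. Naphthoquinone positive control, INH negative control.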

Test [3] shares this test system. The test can be described thus: Bactericidal activity against Mycobacterium bovis BCG ATCC 35734 assessed as reduction on colony forming unit at 15 uM measured upto 14 days by time killing assay. The conditions noted are these: time <= 14.0 day. The test is classed as functional, organism-based.
For test [4] the test system is unchanged. The experiment in a line: Bactericidal activity against Mycobacterium bovis BCG ATCC 35734 assessed as reduction on colony forming unit at 5 uM measured after 8 days by time killing assay. Particulars: time 8.0 day. The format is functional, organism-based.
The test system is the same in test [5]. The experiment in a line: Antimycobacterial activity against Mycobacterium bovis BCG ATCC 35734 assessed as inhibition of bacterial growth by two-fold serial broth dilution method. The format is functional. The method in brief: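 BCG grown at 37°C in 7H9 broth with 0.05% Tween-80, 0.5% glycerol and 10% ADC. Broth dilution method. MIC50/MIC90 are the concentrations giving 50%/90% growth inhibition versus untreated drug-free controls.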
For orientation: In broth dilution the organism is exposed to a series of concentrations in liquid medium.

Structures are written as SMILES. Calls of active or inactive are those of the source. No cut-off for these calls is given here.

As for `CCCCCCCCn1c2c([n+](CCCC)c1C)C(=O)c1ccccc1C2=O.[Br-]`, the result in test [1] was Active. The Activity entry in test [2] is “Dde”.
For the compound `NNC(=O)c1ccncc1`, the outcome in test [3] was Active.
Regarding `CCCCn1c2c([n+](C3CCC4(CCCCC4)CC3)c1C)C(=O)c1ccccc1C2=O.[Br-]`, in test [1], the outcome was Active. Also, the Activity entry in test [2] was “Dde”.
In the case of `Cc1nc2c(n1CCCCCCCCC[P+](c1ccccc1)(c1ccccc1)c1ccccc1)C(=O)c1ccccc1C2=O`, the outcome in test [4] was Active.
In general, MIC90 refers to the lowest concentration that inhibits either 90% of growth or 90% of the strains tested, depending on the study. `Cc1nc2c(n1CCCCCCCCCCC[P+](c1ccccc1)(c1ccccc1)c1ccccc1)C(=O)c1ccccc1C2=O`: in test [5], the MIC90 was found to be 0.8 µM.
